In ChEMBL document CHEMBL5696444 (Nat Commun, 2017):
Active and inactive are the calls of the source. The calls are words filed in the database; no cut-off is given here.

What was measured:
[1] = target: Mitogen-activated protein kinase 11 (Homo sapiens) (UniProt Q15759); experiment: Inhibition of MAPK11 (unknown origin) at 100 nM in the presence of ATP by Kinome scan method relative to control
[2] = target: Dual specificity protein kinase CLK1 (Homo sapiens) (UniProt P49759); experiment: Inhibition of CLK (unknown origin) in human 184-hTERT cells assessed as induction in alternative splicing effect in S6K skipped exon incubated for 6 hrs by RT-PCR analysis; format: cell-based; details: dose 0.2-5 µM
Sequence of Dual specificity protein kinase CLK1 (Homo sapiens) (P49759 whole entry, looked up, canonical isoform): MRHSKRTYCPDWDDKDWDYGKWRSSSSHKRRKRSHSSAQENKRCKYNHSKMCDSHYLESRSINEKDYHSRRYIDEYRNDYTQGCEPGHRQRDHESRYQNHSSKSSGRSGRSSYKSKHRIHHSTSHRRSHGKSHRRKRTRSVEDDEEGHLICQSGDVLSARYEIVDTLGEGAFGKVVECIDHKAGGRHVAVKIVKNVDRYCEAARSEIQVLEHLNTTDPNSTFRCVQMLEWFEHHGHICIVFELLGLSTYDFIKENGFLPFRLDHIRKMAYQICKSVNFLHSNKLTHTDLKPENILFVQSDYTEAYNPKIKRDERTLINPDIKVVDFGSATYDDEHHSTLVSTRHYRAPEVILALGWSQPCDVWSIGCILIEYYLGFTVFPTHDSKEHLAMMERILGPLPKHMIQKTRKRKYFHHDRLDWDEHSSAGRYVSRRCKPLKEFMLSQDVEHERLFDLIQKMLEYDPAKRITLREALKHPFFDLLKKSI
Summary of the method: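 Cells exposed to graded T3 concentrations for 6 h (chosen to avoid cytotoxicity), with a DMSO vehicle control. Total RNA was reverse-transcribed with oligo-dT primers. Targeted splice or conjoined-gene products were quantified by real-time qPCR or by targeted next-generation sequencing. Conjoined-gene isoform expression was normalized to a sequenced housekeeping gene.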

[3] = target: Homeodomain-interacting protein kinase 2 (Homo sapiens) (UniProt Q9H2X6); experiment: Inhibition of HIPK2 (unknown origin) at 1000 nM in the presence of ATP by Kinome scan method relative to control
[4] = target: Tyrosine-protein kinase receptor UFO (Homo sapiens) (UniProt P30530); experiment: Inhibition of AXL (unknown origin) at 100 nM in the presence of ATP by Kinome scan method relative to control
Sequence of Tyrosine-protein kinase receptor UFO (Homo sapiens) (P30530 whole entry): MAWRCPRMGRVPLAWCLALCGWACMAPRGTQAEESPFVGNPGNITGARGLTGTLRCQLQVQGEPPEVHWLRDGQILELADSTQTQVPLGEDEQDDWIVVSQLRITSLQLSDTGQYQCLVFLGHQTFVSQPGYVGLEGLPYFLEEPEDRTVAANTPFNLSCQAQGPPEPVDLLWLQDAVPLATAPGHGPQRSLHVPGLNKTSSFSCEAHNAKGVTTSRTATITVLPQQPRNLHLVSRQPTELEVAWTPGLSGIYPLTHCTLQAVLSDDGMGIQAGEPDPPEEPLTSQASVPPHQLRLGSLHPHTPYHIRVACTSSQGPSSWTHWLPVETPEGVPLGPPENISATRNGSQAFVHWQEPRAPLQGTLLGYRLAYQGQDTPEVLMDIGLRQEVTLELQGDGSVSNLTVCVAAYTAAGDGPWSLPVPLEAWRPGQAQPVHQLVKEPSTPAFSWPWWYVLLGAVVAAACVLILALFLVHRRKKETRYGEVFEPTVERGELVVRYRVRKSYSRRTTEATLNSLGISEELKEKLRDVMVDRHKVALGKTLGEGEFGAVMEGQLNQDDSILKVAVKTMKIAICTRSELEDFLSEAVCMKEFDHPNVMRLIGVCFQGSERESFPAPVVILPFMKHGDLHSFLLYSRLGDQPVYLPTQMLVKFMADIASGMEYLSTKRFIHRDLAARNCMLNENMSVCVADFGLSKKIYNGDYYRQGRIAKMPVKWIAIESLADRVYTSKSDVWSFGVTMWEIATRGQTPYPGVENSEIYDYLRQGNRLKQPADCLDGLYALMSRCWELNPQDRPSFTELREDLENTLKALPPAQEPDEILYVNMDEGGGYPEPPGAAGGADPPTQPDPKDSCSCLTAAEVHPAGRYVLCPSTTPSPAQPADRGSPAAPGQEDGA

[5] = target: MAP kinase-activated protein kinase 2 (Homo sapiens) (UniProt P49137); experiment: Inhibition of MAPKAPK2 (unknown origin) at 100 nM in the presence of ATP by Kinome scan method relative to control
[6] = target: Homeodomain-interacting protein kinase 1 (Homo sapiens) (UniProt Q86Z02); experiment: Inhibition of HIPK1 (unknown origin) at 100 nM in the presence of ATP by Kinome scan method relative to control
HCT-116 [7] = experiment: Induction of cell cycle arrest in human HCT-116 cells assessed as G0/G1 phase at 0.5 uM incubated for 6 hrs by flow cytometry analysis (Rvb=35.0%); format: functional
HCT-116 [8] = experiment: Induction of cell cycle arrest in human HCT-116 cells assessed as S phase at 1 uM incubated for 6 hrs by flow cytometry analysis (Rvb=39.3%); format: functional
[9] = target: Dual specificity tyrosine-phosphorylation-regulated kinase 1B (Homo sapiens, UniProt Q9Y463); experiment: Inhibition of DYRK1B (unknown origin) at 123 nM in the presence of ATP by Kinome scan method relative to control; details: time > 6.0 hrs
[10] = target: Tyrosine-protein kinase ABL1 (Homo sapiens) (UniProt P00519); experiment: Inhibition of ABL1 (unknown origin) at 100 nM in the presence of ATP by Kinome scan method relative to control
HCT-116 [11] = experiment: Induction of cell cycle arrest in human HCT-116 cells assessed as G0/G1 phase at 10 uM incubated for 6 hrs by flow cytometry analysis (Rvb=35.0%); format: functional
HCT-116 [12] = experiment: Induction of cell cycle arrest in human HCT-116 cells assessed as S phase at 0.5 uM incubated for 6 hrs by flow cytometry analysis (Rvb=39.3%); format: functional
[13] = target: T1, AMP-activated protein kinase (AMPK) alpha-1/beta-1/gamma-1 (Homo sapiens) (UniProt P54619+Q9Y478+Q13131); experiment: Inhibition of AMPK A1/B1/G1 (unknown origin) at 1000 nM in the presence of ATP by Kinome scan method relative to control; format: protein-complex assay
T1 sequence (P54619 whole entry): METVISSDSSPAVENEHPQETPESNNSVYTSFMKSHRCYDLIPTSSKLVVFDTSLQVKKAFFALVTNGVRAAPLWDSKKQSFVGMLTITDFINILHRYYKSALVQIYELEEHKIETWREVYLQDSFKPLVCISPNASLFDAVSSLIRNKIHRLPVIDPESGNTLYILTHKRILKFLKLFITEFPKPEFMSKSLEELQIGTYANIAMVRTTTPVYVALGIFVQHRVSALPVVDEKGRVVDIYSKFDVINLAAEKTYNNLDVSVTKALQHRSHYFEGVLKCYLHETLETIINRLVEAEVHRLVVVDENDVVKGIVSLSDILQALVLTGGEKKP
T1 sequence (Q13131 whole entry partner): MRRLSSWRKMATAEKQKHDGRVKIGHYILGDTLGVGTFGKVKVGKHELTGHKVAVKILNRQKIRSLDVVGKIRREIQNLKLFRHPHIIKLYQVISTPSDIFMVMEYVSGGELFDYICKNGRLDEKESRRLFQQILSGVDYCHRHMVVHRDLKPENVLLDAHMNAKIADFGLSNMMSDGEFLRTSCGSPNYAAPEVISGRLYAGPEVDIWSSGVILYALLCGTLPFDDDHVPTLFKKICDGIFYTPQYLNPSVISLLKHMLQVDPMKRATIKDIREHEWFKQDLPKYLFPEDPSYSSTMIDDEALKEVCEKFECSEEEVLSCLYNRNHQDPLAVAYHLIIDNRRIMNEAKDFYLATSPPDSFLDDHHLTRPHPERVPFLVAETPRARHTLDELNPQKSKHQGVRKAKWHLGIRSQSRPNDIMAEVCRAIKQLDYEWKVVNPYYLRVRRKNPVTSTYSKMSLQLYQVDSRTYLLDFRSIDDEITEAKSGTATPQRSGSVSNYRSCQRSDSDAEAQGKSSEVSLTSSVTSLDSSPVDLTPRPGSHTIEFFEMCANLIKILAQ
T1 sequence (Q9Y478 2-270 partner limits assumed): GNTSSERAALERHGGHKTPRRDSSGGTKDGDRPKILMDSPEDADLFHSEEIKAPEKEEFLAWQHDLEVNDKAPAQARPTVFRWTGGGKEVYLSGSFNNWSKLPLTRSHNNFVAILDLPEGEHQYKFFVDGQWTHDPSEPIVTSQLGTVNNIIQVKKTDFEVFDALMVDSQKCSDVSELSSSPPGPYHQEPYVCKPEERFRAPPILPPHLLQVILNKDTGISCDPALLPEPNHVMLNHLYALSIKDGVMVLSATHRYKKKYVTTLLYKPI

HCT-116 [14] = experiment: Induction of apoptosis in human HCT-116 cells assessed as necrosis cells at 5 uM incubated for > 6 hrs by annexin V/PI staining based analysis (Rvb=0.55%); format: functional
[15] = target: Rho-associated protein kinase 1 (Homo sapiens) (UniProt Q13464); experiment: Inhibition of ROCK1 (unknown origin) at 100 nM in the presence of ATP by Kinome scan method relative to control
Sequence of Rho-associated protein kinase 1 (Homo sapiens) (Q13464 2-1354 limits assumed): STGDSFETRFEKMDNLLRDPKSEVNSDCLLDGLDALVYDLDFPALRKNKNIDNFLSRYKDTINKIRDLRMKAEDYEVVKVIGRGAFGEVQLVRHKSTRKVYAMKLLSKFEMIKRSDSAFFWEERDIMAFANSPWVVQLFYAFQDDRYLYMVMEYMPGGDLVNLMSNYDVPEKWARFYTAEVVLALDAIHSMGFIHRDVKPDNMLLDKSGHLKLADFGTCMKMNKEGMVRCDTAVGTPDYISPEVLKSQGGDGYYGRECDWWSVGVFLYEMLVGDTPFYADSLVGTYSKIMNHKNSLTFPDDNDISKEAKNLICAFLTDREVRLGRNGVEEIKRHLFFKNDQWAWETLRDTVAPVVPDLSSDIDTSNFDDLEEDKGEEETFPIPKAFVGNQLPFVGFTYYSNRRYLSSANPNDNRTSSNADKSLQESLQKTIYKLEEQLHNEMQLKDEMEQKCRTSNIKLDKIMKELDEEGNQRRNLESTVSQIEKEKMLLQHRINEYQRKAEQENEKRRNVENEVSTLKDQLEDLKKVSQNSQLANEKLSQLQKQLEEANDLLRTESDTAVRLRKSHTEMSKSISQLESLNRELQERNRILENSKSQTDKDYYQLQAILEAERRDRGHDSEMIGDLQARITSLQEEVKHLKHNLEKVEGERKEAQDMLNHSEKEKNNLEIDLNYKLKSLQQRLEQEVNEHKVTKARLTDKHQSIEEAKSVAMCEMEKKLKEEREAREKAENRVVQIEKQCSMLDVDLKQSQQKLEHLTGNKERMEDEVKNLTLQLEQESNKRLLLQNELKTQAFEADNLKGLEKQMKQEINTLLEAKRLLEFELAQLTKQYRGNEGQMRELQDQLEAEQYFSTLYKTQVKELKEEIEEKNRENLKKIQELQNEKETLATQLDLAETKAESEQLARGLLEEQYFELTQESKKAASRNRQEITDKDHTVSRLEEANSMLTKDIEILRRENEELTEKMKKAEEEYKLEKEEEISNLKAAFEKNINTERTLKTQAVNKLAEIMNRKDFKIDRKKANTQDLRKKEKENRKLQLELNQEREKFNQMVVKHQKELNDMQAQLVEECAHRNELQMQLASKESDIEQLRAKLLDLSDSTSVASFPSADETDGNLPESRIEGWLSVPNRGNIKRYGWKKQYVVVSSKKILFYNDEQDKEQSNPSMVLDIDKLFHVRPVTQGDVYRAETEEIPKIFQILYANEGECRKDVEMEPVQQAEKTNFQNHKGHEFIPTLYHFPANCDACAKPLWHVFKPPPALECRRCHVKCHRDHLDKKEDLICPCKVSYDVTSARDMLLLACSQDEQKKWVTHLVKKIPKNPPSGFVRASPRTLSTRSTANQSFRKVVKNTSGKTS

[16] = target: Mitogen-activated protein kinase 1 (Homo sapiens) (UniProt P28482); experiment: Inhibition of MAPK1 (unknown origin) at 1000 nM in the presence of ATP by Kinome scan method relative to control
[17] = target: Fibroblast growth factor receptor 1 (Homo sapiens) (UniProt P11362); experiment: Inhibition of FGFR1 (unknown origin) at 1000 nM in the presence of ATP by Kinome scan method relative to control
HCT-116 [18] = experiment: Induction of cell cycle arrest in human HCT-116 cells assessed as S phase at 0.1 uM incubated for 24 hrs by flow cytometry analysis (Rvb=46.4%); format: functional
HCT-116 [19] = experiment: Induction of cell cycle arrest in human HCT-116 cells assessed as G2/M phase at 0.5 uM incubated for 6 hrs by flow cytometry analysis (Rvb=25.8%); format: functional
[20] = target: Dual specificity protein kinase CLK2 (Homo sapiens, UniProt P49760); experiment: Inhibition of N-terminal FLAG-tagged CLK2 in human HCT-116 cells assessed as increase in CLK2 protein level at 0.5 to 0.1 uM incubated for 6 hrs by immunoblot analysis; format: cell-based; details: dose 0.5-0.1 µM
Sequence of Dual specificity protein kinase CLK2 (P49760 whole entry, looked up): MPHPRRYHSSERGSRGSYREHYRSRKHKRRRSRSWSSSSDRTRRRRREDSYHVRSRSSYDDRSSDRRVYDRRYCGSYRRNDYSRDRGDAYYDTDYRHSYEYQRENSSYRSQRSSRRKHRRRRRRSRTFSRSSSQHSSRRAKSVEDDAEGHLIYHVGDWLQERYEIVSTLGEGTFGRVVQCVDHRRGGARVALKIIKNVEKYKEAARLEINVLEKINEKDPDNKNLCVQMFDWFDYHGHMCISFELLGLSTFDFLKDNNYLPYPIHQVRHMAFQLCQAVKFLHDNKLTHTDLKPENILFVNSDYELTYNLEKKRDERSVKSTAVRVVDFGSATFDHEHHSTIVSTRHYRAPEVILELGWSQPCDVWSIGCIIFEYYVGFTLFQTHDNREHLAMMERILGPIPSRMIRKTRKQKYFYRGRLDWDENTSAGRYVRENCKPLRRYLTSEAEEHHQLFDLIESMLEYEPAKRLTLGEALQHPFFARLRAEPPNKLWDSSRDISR

[21] = target: T1, AMP-activated protein kinase (AMPK) alpha-1/beta-1/gamma-1 (Homo sapiens); experiment: Inhibition of AMPK A1/B1/G1 (unknown origin) at 100 nM in the presence of ATP by Kinome scan method relative to control; format: protein-complex assay
HCT-116 [22] = experiment: Induction of cell cycle arrest in human HCT-116 cells assessed as G0/G1 phase at 1 uM incubated for 6 hrs by flow cytometry analysis (Rvb=35.0%); format: functional
[23] = target: Serine/threonine-protein kinase Nek1 (Homo sapiens) (UniProt Q96PY6); experiment: Inhibition of NEK1 (unknown origin) at 1000 nM in the presence of ATP by Kinome scan method relative to control
[24] = target: Rho-associated protein kinase 1 (Homo sapiens) (UniProt Q13464); experiment: Inhibition of ROCK1 (unknown origin) at 1000 nM in the presence of ATP by Kinome scan method relative to control
HCT-116 [25] = experiment: Induction of cell cycle arrest in human HCT-116 cells assessed as sub G0/G1 phase at 0.1 uM incubated for 6 hrs by flow cytometry analysis (Rvb=1.6%); format: functional
HCT-116 [26] = experiment: Induction of cell cycle arrest in human HCT-116 cells assessed as G2/M phase at 5 uM incubated for 6 hrs by flow cytometry analysis (Rvb=25.8%); format: functional
[27] = Stability of compound in tissue culture medium assessed as remaining parent compound at 5.38 uM incubated for 24 hrs; format: physicochemical; details: read-out: Stability
[28] = target: SRSF protein kinase 2 (Homo sapiens) (UniProt P78362); experiment: Inhibition of SRPK2 (unknown origin) at 1110 nM in the presence of ATP by Kinome scan method relative to control; details: time > 6.0 hrs
[29] = target: PI3-kinase p110-alpha/p85-alpha (Homo sapiens) (UniProt P27986+P42336); experiment: Inhibition of PIK3CA/PIK3R1 (unknown origin) at 1000 nM in the presence of ATP by Kinome scan method relative to control; format: protein-complex assay
HCT-116 [30] = experiment: Induction of cell cycle arrest in human HCT-116 cells assessed as G2/M phase at 10 uM incubated for 6 hrs by flow cytometry analysis (Rvb=25.8%); format: functional
[31] = target: Dual specificity protein kinase CLK3 (Homo sapiens) (UniProt P49761); experiment: Inhibition of CLK3 (unknown origin) at 1110 nM in the presence of ATP by Kinome scan method relative to control; details: time > 6.0 hrs

Sequence of Mitogen-activated protein kinase 11 (Homo sapiens) (Q15759 whole entry): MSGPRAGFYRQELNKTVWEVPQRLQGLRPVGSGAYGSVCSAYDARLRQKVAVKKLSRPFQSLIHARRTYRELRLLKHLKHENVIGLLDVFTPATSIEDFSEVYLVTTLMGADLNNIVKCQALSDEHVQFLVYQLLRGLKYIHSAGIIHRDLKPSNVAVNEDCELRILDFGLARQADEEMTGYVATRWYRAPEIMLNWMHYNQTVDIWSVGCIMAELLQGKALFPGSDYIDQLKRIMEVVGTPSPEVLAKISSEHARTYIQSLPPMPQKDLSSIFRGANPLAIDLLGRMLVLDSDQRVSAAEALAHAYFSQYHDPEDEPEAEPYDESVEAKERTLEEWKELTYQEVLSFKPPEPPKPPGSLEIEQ

inhibition [1]: 1% | inhibition [2]: Dose-Dependent Effect | inhibition [3]: -2% | inhibition [4]: -10% | inhibition [5]: 4% | inhibition [6]: -1% | inhibition [9]: 63% | inhibition [10]: 10% | inhibition [13]: 0% | inhibition [15]: 5% | inhibition [16]: 4% | inhibition [17]: 9% | inhibition [20]: Active | inhibition [21]: -2% | inhibition [23]: 25% | inhibition [24]: 9% | remaining at 24 h, 5.38 µM [27]: 98.8% | inhibition [28]: 5% | inhibition [29]: 4% | inhibition [31]: 89%
SMILES: CN1CCN(C(=O)C(C)(C)c2ccc(C(=O)Nc3cn4cc(-c5ccncc5)ccc4n3)cc2)CC1 [T3-CLK]
Activity (HCT-116 [7]): 18.4% | Activity (HCT-116 [8]): 47% | Activity (HCT-116 [11]): 28.4% | Activity (HCT-116 [12]): 46.9% | Activity (HCT-116 [14]): 0.87% | Activity (HCT-116 [18]): 40.7% | Activity (HCT-116 [19]): 34.8% | Activity (HCT-116 [22]): 18.4% | Activity (HCT-116 [25]): 1.5% | Activity (HCT-116 [26]): 34.5% | Activity (HCT-116 [30]): 26.3%
